*1 amine or outer side, *2 acyl side, *3 side chain or, on linkers, in order; H or OH if unused. Where a SMILES comes first, the peptide text is derived from it. Bridges are numbered along the chain shown (N, C = ends). [ ]: non-standard residue; d: D form. The star is where a group is joined. Staurosporine = CO[C@@H]1[C@H](N(C)*)C[C@H]2O[C@]1(C)n1c3ccccc3c3c4c(c5c6ccccc6n2c5c31)C(=O)NC4; Suc = O=C(CCC(=O)[*:2])[*:1]; Dap = NC[C@H](N)C(=O)O; βAla = NCCC(=O)O
Experiments:
[1] = biological target: T1, Tyrosine-protein kinase JAK3 (Homo sapiens) (UniProt P52333); assay: Binding affinity to human JAK3 kinase domain 2 at 500 nM by cell-based competition binding assay relative to control in presence of DTT
T1 sequence (whole entry): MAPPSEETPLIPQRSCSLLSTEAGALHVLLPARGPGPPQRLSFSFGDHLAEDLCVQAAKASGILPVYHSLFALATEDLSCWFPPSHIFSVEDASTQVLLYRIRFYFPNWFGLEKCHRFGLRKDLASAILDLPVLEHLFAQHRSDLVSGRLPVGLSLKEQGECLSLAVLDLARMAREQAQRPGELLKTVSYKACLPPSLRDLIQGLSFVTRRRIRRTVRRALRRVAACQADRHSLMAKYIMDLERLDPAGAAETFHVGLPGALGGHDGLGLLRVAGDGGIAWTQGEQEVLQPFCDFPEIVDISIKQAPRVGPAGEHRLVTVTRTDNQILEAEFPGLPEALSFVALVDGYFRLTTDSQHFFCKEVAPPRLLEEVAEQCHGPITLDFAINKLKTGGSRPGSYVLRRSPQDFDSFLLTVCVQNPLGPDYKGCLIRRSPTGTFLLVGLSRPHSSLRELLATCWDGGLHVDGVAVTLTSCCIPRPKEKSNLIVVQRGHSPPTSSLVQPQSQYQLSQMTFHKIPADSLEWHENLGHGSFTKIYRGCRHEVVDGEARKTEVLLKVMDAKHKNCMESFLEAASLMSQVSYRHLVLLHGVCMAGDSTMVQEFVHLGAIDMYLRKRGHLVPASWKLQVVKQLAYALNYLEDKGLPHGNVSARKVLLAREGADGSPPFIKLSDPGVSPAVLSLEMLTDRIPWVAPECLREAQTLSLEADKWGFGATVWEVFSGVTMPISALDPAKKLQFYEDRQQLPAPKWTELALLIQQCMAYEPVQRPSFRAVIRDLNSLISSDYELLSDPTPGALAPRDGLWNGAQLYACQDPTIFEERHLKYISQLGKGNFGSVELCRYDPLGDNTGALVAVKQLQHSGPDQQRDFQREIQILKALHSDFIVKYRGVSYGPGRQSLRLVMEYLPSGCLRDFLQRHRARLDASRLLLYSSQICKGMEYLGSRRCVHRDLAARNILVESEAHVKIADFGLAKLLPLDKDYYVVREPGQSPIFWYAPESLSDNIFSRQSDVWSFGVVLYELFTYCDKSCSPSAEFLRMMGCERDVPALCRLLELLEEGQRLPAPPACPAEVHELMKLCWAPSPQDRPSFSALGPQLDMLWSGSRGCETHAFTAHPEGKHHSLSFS
Method in brief: (§1)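 Competition binding screen (Ambit) across a panel of 90 kinases, scoring test ligand displacement of each kinase's binding relative to control. The screen ran under reducing conditions with 7.5 mM DTT.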

[2] = biological target: Cyclin-dependent kinase 9 (Homo sapiens) (UniProt P50750); assay: Binding affinity to human CDK9 at 500 nM by cell-based competition binding assay relative to control in presence of DTT
Method in brief: (§2)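 Commercial (Ambit) competitive kinase-binding panel of 90 kinases measured the binding profile. Run under reducing conditions of 7.5 mM DTT. Binding is expressed relative to control.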

[3] = biological target: T2, Activin receptor type-1B (Homo sapiens) (UniProt P36896); assay: Binding affinity to human ACVR1B at 500 nM by cell-based competition binding assay relative to control in presence of DTT
T2 sequence (whole entry): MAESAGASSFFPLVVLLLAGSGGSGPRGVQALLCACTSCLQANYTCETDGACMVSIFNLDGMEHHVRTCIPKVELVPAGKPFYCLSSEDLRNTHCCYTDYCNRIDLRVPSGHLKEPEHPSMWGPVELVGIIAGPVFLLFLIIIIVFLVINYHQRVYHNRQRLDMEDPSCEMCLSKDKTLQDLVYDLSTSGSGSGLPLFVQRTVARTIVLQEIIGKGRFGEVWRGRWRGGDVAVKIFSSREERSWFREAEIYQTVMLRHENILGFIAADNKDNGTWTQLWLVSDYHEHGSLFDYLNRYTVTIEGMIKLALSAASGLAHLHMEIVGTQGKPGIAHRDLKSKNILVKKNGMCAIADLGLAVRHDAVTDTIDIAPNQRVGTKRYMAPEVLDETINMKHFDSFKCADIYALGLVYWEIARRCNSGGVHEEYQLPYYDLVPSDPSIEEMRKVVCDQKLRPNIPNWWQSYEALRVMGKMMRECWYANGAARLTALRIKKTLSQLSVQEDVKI
Method in brief: (§3)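 Kinase binding profiling ran on a commercial (Ambit) competitive binding screen against a panel of 90 kinases. The screen used reducing conditions with 7.5 mM DTT. To withstand the DTT, the bivalent ligand was tested as its amide isostere, with the disulfide replaced. A staurosporine derivative carrying a 3 β-alanine linker was run as the reference compound.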

[4] = tested on: Mast/stem cell growth factor receptor Kit (Homo sapiens), P10721 [V559D,T670I]; assay: Binding affinity to human KIT V559D,T670I mutant at 500 nM by cell-based competition binding assay relative to control in presence of DTT; method in brief: as §1
[5] = biological target: RAF proto-oncogene serine/threonine-protein kinase (Homo sapiens) (UniProt P04049); assay: Binding affinity to human RAF1 at 200 nM by cell-based competition binding assay relative to control in presence of DTT
[6] = biological target: Serine/threonine-protein kinase PAK 2 (Homo sapiens) (UniProt Q13177); assay: Binding affinity to human PAK2 at 200 nM by cell-based competition binding assay relative to control in presence of DTT
[7] = biological target: Fibroblast growth factor receptor 2 (Homo sapiens) (UniProt P21802); assay: Binding affinity to human FGFR2 at 200 nM by cell-based competition binding assay relative to control in presence of DTT; method in brief: as §2
[8] = biological target: Serine/threonine-protein kinase pim-1 (Homo sapiens) (UniProt P11309); assay: Binding affinity to human PIM1 at 200 nM by cell-based competition binding assay relative to control in presence of DTT
[9] = tested on: Mast/stem cell growth factor receptor Kit (Homo sapiens), P10721 [V559D,T670I]; assay: Binding affinity to human KIT V559D,T670I mutant at 200 nM by cell-based competition binding assay relative to control in presence of DTT; method in brief: as §1
[10] = biological target: Phosphatidylinositol 4,5-bisphosphate 3-kinase catalytic subunit alpha isoform (Homo sapiens) (UniProt P42336); assay: Binding affinity to human PIK3Calpha at 50 nM by cell-based competition binding assay relative to control in presence of DTT
[11] = biological target: Mitogen-activated protein kinase 11 (Homo sapiens) (UniProt Q15759); assay: Binding affinity to human p38beta at 50 nM by cell-based competition binding assay relative to control in presence of DTT
[12] = biological target: Serine/threonine-protein kinase PAK 2 (Homo sapiens) (UniProt Q13177); assay: Binding affinity to human PAK2 at 50 nM by cell-based competition binding assay relative to control in presence of DTT
[13] = biological target: Cyclin-dependent kinase 2 (Homo sapiens) (UniProt P24941); assay: Binding affinity to human CDK2 at 50 nM by cell-based competition binding assay relative to control in presence of DTT; method in brief: as §3
[14] = biological target: Mitogen-activated protein kinase 14 (Homo sapiens) (UniProt Q16539); assay: Binding affinity to human p38alpha at 50 nM by cell-based competition binding assay relative to control in presence of DTT

CO[C@@H]1[C@H](N(C)C(=O)CCC(=O)NCCC(=O)NCCC(=O)NCCC(N)=O)C[C@H]2O[C@]1(C)n1c3ccccc3c3c4c(c5c6ccccc6n2c5c31)C(=O)NC4
Activity [1]: 3.6% | Activity [2]: 92% | Activity [3]: 87% | Activity [4]: 4.8%

CO[C@@H]1[C@H](N(C)C(=O)CCC(=O)NCCC(=O)NCCC(=O)NCCC(=O)NCCC(=O)NCCC(=O)NCCC(=O)NCCC(=O)N[C@H]2CSSC[C@@H](C(=O)NCC(N)=O)NC(=O)CNC(=O)[C@H](Cc3ccccc3)NC(=O)[C@H](C(C)C)NC(=O)[C@H](CCCNC(=N)N)NC(=O)[C@H](Cc3ccccc3)NC(=O)[C@H](C(C)C)NC2=O)C[C@H]2O[C@]1(C)n1c3ccccc3c3c4c(c5c6ccccc6n2c5c31)C(=O)NC4 ({Staurosporine-Suc-βAla-βAla-βAla-βAla-βAla-βAla-βAla}-CVFRVFGCG-NH2; disulfide 1-8)
Activity [5]: 89% | Activity [6]: 36% | Activity [7]: 66% | Activity [8]: 53% | Activity [9]: 4.1%

CO[C@@H]1[C@H](N(C)C(=O)CCC(=O)NCCC(=O)NCCC(=O)NCCC(=O)NCCC(=O)NCCC(=O)NCCC(=O)NCCC(=O)N[C@H]2CNC(=O)C[C@@H](C(N)=O)NC(=O)CNC(=O)[C@H](Cc3ccccc3)NC(=O)[C@H](C(C)C)NC(=O)[C@H](CCCNC(=N)N)NC(=O)[C@H](Cc3ccccc3)NC(=O)[C@H](C(C)C)NC2=O)C[C@H]2O[C@]1(C)n1c3ccccc3c3c4c(c5c6ccccc6n2c5c31)C(=O)NC4 ({Staurosporine-Suc-βAla-βAla-βAla-βAla-βAla-βAla-βAla}-[Dap]VFRVFGD-NH2; lactam 1-8)
Activity [10]: 100% | Activity [11]: 100% | Activity [12]: 72% | Activity [13]: 100% | Activity [14]: 95%
